Measurements collected from several papers.
Lines come from different studies, so protocols differ.
Read-out: cell growth or viability

SMILES | cell line | method | tested at | time | setting | measurement | result
Nc1ccc(/C=C/C(=O)N2CCc3c(oc4c(-c5ccc(F)cc5)cc(-c5ccc(C(=O)N6CCOCC6)nn5)cc34)C2)cn1 | Pan02 | CCK-8 | – | 72 h | – | IC50 | 570 nM
C#Cc1nc(C2=C(C)C(OC(=O)C(C)(C)C)/C(=N\OC(=O)C(C)(C)C)C2)cs1 (centres unmarked) | HT-1080 | – | – | – | – | CC50 | 73 nM
CCNCCCn1c2c(c3cc(OC)c(OC)cc3c1=O)C(=O)c1cc3c(nc1-2)OCO3 | SK-N-MC | MTS | – | 72 h | – | IC50 | 137 nM
COc1cc(NC(C)CCCN)c2ncccc2c1 (centres unmarked) | SH-SY5Y | resazurin | – | – | – | IC50 | > 50000 nM
CC(C)(C)c1cnc(CSc2cnc(NC(=O)C3CCN(CCCCCSc4cccc5c4CN(C4CCC(=O)NC4=O)C5=O)CC3)s2)o1 (centres unmarked) | HuT78 | trypan blue | 0.25 µM | 48 h | – | viability | 9.46%
C=CC(=O)NC1CCN(c2ncc3ncnc(Nc4ccc(Oc5ccc6c(c5)ncn6C)c(C)c4)c3n2)CC1 | KNS-62 | – | – | – | – | EC50 | 11 nM
C=C(F)C(=O)N1CCN(c2nc(OC[C@@H]3CCCN3C)nc3c2CCN(c2cccc4cccc(Cl)c24)C3)C[C@@H]1CC#N | Lu-99 | ATP luminescence | – | – | 3D culture | IC50 | 21.3 nM
O=C1C(O)=C([C@H]2CC[C@H](c3ccc(Cl)cc3)CC2)C(=O)c2ccccc21 | SH-SY5Y | resazurin | – | – | – | IC50 | > 50000 nM
CC(C)c1ccccc1[C@@H]1CCCN1C1CC2(CCN(c3ccc(C(=O)NS(=O)(=O)c4ccc(NC[C@H]5CC[C@](C)(O)CC5)c([N+](=O)[O-])c4)c(Oc4cnc5[nH]ccc5c4)c3)CC2)C1 | MM.1R | ATP luminescence | – | 48 h | – | IC50 | 7430 nM
COc1cc2c3c(n(CCCNC(C)C)c(=O)c2cc1OC)-c1nc2c(cc1C3=O)OCO2 | SK-N-MC | MTS | – | 72 h | – | IC50 | 150 nM
[H]/N=C(\N/C(=N/[H])Nc1ccc(Cl)cc1)NC(C)C | SH-SY5Y | resazurin | – | – | – | IC50 | > 50000 nM
CC(C)(C)c1cnc(CSc2cnc(NC(=O)C3CCN(CCCCCCCCSc4cccc5c4CN(C4CCC(=O)NC4=O)C5=O)CC3)s2)o1 (centres unmarked) | HuT78 | trypan blue | 0.25 µM | 48 h | – | viability | 22.4%
Nc1ccc(/C=C/C(=O)N2CCc3c(oc4c(-c5ccc(F)cc5)cc(-c5ccc(C(=O)N6C[C@@H]7[C@H](C6)C7(F)F)nn5)cc34)C2)cn1 | Pan02 | CCK-8 | – | 72 h | – | IC50 | 300 nM
CCN(CC)Cc1cc(Nc2ccnc3cc(Cl)ccc23)ccc1O | SH-SY5Y | resazurin | – | – | – | IC50 | 17000 nM
